ChEMBL document CHEMBL2331324, “Synthesis and biological evaluation of guanidino analogues of roscovitine” (Eur J Med Chem, 2013)

Legend:
MCF7 [1] = assay: Cell cycle arrest in human MCF7 cells assessed as accumulation of cells in G2+M phase at 100 uM after 24 hrs by propidium iodide staining based flow cytometry relative to untreated control; type: functional
Summary of the method: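 Flow cytometry on MCF7 cells given 100 µM for 24 h. About one million cells fixed in 90% methanol and rehydrated. DNA stained with propidium iodide, read at 488/575 nm (ex/em). The value is the G2+M fraction of treated cells divided by the G2+M fraction of untreated control cells.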

MCF7 [2] = assay: Cytotoxicity against human MCF7 cells assessed as inhibition of cell viability after 72 hrs by calcien AM dye based fluorescence analysis; type: functional; details: MCF7, 72 h
Summary of the method: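 MCF7 cells grown in DMEM with 10% FBS, 2 mM glutamine, penicillin and streptomycin at 37 °C and 5% CO2. About 10,000 cells per well, left 4 h, then a concentration range added in triplicate, DMSO ≤0.5% final. After 72 h, 1 µg/ml calcein AM (final) for 1 h; fluorescence read at 485/538 nm. Viability given as % of control; IC50 read graphically from dose-response curves; mean of ≥3 independent experiments.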

[3] = molecular target: Cyclin-dependent kinase 2/cyclin E1 (Homo sapiens, UniProt P24941); assay: Inhibition of recombinant CDK2/cyclin E (unknown origin) using histone H1 as substrate in presence of [gamma-33P]ATP; type: protein-complex assay
[4] = molecular target: Cyclin-dependent kinase 1/cyclin B1 (Homo sapiens, UniProt P06493); assay: Inhibition of recombinant CDK1/cyclin B (unknown origin) using histone H1 as substrate in presence of [gamma-33P]ATP; type: protein-complex assay
Sequence of Cyclin-dependent kinase 1/cyclin B1 (P06493 whole entry): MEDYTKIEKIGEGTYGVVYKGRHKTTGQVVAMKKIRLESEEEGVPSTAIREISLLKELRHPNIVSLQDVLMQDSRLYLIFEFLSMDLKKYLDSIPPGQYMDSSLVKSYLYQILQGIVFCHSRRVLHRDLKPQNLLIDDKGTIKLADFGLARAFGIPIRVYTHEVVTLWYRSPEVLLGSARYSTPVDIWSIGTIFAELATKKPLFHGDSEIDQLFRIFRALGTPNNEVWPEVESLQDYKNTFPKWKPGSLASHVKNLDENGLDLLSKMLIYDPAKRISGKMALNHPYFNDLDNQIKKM
Sequence of Cyclin-dependent kinase 1/cyclin B1 (P14635 whole entry, further chain): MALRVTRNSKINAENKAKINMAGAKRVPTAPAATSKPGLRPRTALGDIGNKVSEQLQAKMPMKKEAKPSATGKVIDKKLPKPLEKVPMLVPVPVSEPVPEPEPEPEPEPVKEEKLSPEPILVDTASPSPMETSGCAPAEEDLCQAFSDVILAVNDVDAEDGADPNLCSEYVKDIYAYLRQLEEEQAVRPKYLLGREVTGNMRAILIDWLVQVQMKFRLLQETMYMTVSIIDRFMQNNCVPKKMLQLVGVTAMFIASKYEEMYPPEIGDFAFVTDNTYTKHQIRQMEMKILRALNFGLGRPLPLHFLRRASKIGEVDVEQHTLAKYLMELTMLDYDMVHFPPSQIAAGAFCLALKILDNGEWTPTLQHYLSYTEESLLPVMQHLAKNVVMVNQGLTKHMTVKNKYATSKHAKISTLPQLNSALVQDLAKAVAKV

[5] = molecular target: Aurora kinase A/B (Homo sapiens) (UniProt Q96GD4+O14965); assay: Activity at Aurora kinase A/B in human MCF7 cells assessed as histone H3 phosphorylation at Ser10 at 100 uM after 24 hrs by flow cytometry relative to untreated control; type: cell-based
Sequence of Aurora kinase A/B (Homo sapiens) (O14965 whole entry, looked up): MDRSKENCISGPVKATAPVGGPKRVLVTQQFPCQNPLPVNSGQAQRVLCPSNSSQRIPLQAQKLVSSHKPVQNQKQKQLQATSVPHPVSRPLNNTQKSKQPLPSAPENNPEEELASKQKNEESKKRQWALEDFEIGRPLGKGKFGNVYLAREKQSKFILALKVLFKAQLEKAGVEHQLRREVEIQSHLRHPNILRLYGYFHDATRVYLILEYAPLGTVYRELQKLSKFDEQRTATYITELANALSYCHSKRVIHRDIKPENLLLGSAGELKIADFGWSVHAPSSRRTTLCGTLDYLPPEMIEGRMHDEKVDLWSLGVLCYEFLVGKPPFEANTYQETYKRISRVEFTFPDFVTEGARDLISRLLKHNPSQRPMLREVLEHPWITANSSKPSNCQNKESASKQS
Sequence of Aurora kinase A/B (Homo sapiens) (Q96GD4 whole entry, looked up): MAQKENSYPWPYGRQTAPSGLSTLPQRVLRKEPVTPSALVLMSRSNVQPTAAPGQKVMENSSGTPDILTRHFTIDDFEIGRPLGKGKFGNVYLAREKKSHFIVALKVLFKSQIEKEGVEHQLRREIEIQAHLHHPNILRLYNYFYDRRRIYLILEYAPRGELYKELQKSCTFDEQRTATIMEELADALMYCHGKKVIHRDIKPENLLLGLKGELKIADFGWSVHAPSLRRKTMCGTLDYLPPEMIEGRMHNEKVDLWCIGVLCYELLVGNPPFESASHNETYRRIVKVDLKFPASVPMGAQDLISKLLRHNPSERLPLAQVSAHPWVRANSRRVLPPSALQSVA
Summary of the method: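 Flow cytometry on MCF7 cells exposed 24 h to 100 µM. About one million cells fixed in 90% methanol, rehydrated, and labelled with primary antibody to pH3 Ser10, then an Alexa Fluor 488 secondary. Alexa read at 488/525 nm (ex/em). The value is the fraction of pH3-positive cells in treated cultures divided by that in untreated control.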

[6] = molecular target: Cyclin-dependent kinase 2/cyclin E1 (Homo sapiens) (UniProt P24864+P24941); assay: Ratio of compound IC50 to roscovitine IC50 for recombinant CDK2/cyclin E (unknown origin); type: protein-complex assay
[7] = molecular target: Cyclin-dependent kinase 1/cyclin B1 (Homo sapiens) (UniProt P06493+P14635); assay: Ratio of compound IC50 to roscovitine IC50 for recombinant CDK1/cyclin B (unknown origin); type: protein-complex assay
Sequence of Cyclin-dependent kinase 1/cyclin B1 (Homo sapiens) (P06493 whole entry, looked up): as the sequence (P06493 whole entry) above
Sequence of Cyclin-dependent kinase 1/cyclin B1 (Homo sapiens) (P14635 whole entry, looked up): as the sequence (P14635 whole entry, further chain) above

MCF7 [8] = assay: Ratio of compound IC50 to roscovitine IC50 for human MCF7 cells after 72 hrs by calcien AM dye based fluorescence analysis; type: functional

Structure (SMILES)	IC50 [3]	IC50 [4]	Ratio [5]	Ratio IC50 [6]	Ratio IC50 [7]	Ratio (MCF7 [1])	IC50 (MCF7 [2])	Ratio IC50 (MCF7 [8])
N=C(N)Nc1nc(N)nc2c1ncn2CC(F)(F)F	> 100 µM	> 100 µM				0.8	> 100 µM	
N=C(N)Nc1nc(N)nc2c1ncn2CCO	> 100 µM	> 100 µM				0.9	> 100 µM	
[N-]=[N+]=NCCn1cnc2c(NC(=N)N)nc(N)nc21	74.9 µM	> 100 µM				1.4	> 100 µM	
CC(C)n1cnc2c(N)nc(N)nc21	22.2 µM	64.9 µM				0.9	> 100 µM	
CN(C)c1nc(N)nc2c1ncn2CCN=[N+]=[N-]	> 100 µM	> 100 µM				1	> 100 µM	
CCCn1cnc2c(NC(=N)N)nc(N)nc21	10.7 µM	55.9 µM	6.71			4	36.5 µM	
CC(C)[C@@H](N)COc1nc(NC(=N)N)c2ncn(C(C)C)c2n1	8 µM	15.6 µM	0.39			2.1	79.4 µM	
CC(C)Cn1cnc2c(NC(=N)N)nc(N)nc21	66.5 µM	> 100 µM	7			3.5	96.6 µM	
CC(C)n1cnc2c(NC(=N)N)nc(OC[C@H]3CCCN3)nc21	23.6 µM	81.5 µM				1.3	> 100 µM	
N=C(N)Nc1nc(N)nc2c1ncn2CCN	> 100 µM	> 50 µM				1	> 100 µM	
CC[C@@H](N)COc1nc(NC(=N)N)c2ncn(C(C)C)c2n1	13.3 µM	47.6 µM	1.08			0.8	> 100 µM	
Cn1cnc2c(NC(=N)N)ncnc21	> 100 µM	> 100 µM				1	> 100 µM	
CC(C)n1cnc2c(NC(=N)N)nc(OC[C@@H]3CCCN3)nc21	25.2 µM	> 100 µM	0.8			1.7	> 100 µM	
CC[C@H](CO)Nc1nc(NCc2ccccc2)c2ncn(C(C)C)c2n1 [SELICICLIB]							20.2 µM	

The next lines start with results.

IC50 [3]	IC50 [4]	Ratio [5]	Ratio IC50 [6]	Ratio IC50 [7]	Structure (SMILES)	Ratio (MCF7 [1])	IC50 (MCF7 [2])	Ratio IC50 (MCF7 [8])
0.5 µM	6.4 µM	0.17			CC(C)n1cnc2c(NC(=N)N)nc(NC3CC3)nc21	2.4	5.4 µM	
1.7 µM	12.6 µM	0.1	5	5	CCn1cnc2c(NC(=N)N)nc(N)nc21	1.6	54.3 µM	2
1.8 µM	1.1 µM	0.09			CC(C)[C@H](N)COc1nc(NC(=N)N)c2ncn(C(C)C)c2n1	1.7	3.4 µM	
0.67 µM	6.2 µM	0.1			CC(C)n1cnc2c(NC(=N)N)nc(N3CCC[C@@H]3CO)nc21	2	20.4 µM	
1.6 µM	4.2 µM	0.33			CC(C)n1cnc2c(NC(=N)N)nc(NCCCCCCO)nc21	2	5.2 µM	
6.8 µM	38.2 µM	0.81			Cn1cnc2c(NC(=N)N)nc(N)nc21	1.5	> 100 µM	
1.3 µM	14.8 µM	0.18	5	5	CC(C)n1cnc2c(NC(=N)N)nc(N)nc21	2	97.2 µM	4
7.9 µM	37.5 µM				CCn1cnc2c(N)nc(N)nc21	1.2	> 100 µM	
6.2 µM	8.1 µM	0.07			CC[C@H](N)COc1nc(NC(=N)N)c2ncn(C(C)C)c2n1	1.5	16.3 µM	
0.82 µM	15.1 µM	0.15			CC(C)n1cnc2c(NC(=N)N)nc(NCCO)nc21	2.9	12.4 µM	
0.18 µM	4.1 µM	0.18			CC(C)n1cnc2c(NC(=N)N)nc(NCCCO)nc21	2.5	8.8 µM	
0.14 µM	2 µM	0.13			CC(C)[C@H](CO)Nc1nc(NC(=N)N)c2ncn(C(C)C)c2n1	2.3	10.5 µM	
0.16 µM	1.5 µM	0.11			CC(C)n1cnc2c(NC(=N)N)nc(N3CCC[C@H]3CO)nc21	1.7	6.2 µM	
0.071 µM	1.1 µM	0.09			CC(C)[C@@H](CO)Nc1nc(NC(=N)N)c2ncn(C(C)C)c2n1	1.8	2.1 µM	
